# Test results from ChEMBL document CHEMBL1128362, “Structure-activity relationships of 9-alkyladenine and ribose-modified adenosine derivatives at rat A3 adenosine receptors” (J Med Chem, 1995).
# Activity calls are given as the source filed them. The rule behind the calls is not given here.
# Columns and labels:
# Adenosine receptor A2a = Adenosine receptor A2a (Rattus norvegicus, UniProt P30543); assay: Binding affinity against adenosine A2A receptor from rat brain.
# Adenosine receptor A3 = target: T1, Adenosine receptor A3 (Rattus norvegicus, UniProt P28647); assay: Binding affinity against adenosine A3 receptor (rat) stably expressed in CHO cell membranes.
# T1 sequence (P28647 whole entry): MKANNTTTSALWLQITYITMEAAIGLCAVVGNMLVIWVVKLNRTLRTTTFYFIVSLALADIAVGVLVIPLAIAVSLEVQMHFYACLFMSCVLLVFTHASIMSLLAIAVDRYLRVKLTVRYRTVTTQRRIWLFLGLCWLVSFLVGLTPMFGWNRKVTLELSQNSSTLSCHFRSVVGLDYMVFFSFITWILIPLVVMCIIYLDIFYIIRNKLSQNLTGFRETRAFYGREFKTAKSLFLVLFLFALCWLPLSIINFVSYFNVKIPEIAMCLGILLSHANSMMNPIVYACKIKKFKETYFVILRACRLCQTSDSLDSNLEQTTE
# Outline: (§1)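 Rat brain A3 receptor was stably expressed in CHO cell membranes and labelled with [125I]AB-MECA at 0.3 nM final, in 50 mM Tris/10 mM MgCl2/1 mM EDTA, pH 8.26. Inhibitors were in DMSO, at no more than 2% final. Incubation was 1 h at 37 °C in duplicate, ended by filtration. Nonspecific binding was defined by 200 µM NECA.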
# [1] = target: Adenosine receptors; A1 & A3 (Rattus norvegicus) (UniProt P25099+P28647); assay: Ratio of the binding affinities against rat brain A1 and A3 receptors, KiA1/KiA3.
# [2] = target: Adenosine receptor A2a and A3 (Rattus norvegicus) (UniProt P30543+P28647); assay: Ratio of the binding affinities against rat brain A2a and A3 receptors, KiA2a/KiA3.
# [3] = target: Adenosine receptor A2a (Rattus norvegicus) (UniProt P30543); assay: Binding affinity against Adenosine A2A receptor from rat brain; parameters: concentration or dose not given beside the values; settings: concentration not given here
# Outline: (§2)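 Rat A1 receptors came from cerebral cortical membranes with [3H]R-PIA, and rat A2a receptors came from striatal membranes with [3H]CGS 21680. Membranes were pretreated with adenosine deaminase (2 U/mL) for 30 min at 37 °C. Nonspecific binding was defined by 2-chloroadenosine at 10 µM (A1) and 200 µM (A2a).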
# [4] = target: T2, Adenosine receptor A3 (Rattus norvegicus) (UniProt P28647); assay: Inhibition of Adenosine A3 receptor from rat brain; settings: concentration not given here; outline: as §1
# T2 sequence (whole entry): T1 sequence (P28647 whole entry)
# [5] = target: T3, Adenosine receptor A1 (Rattus norvegicus) (UniProt P25099); assay: Inhibition of Adenosine A1 receptor from rat brain.; settings: concentration not given here; outline: as §2
# T3 sequence (whole entry): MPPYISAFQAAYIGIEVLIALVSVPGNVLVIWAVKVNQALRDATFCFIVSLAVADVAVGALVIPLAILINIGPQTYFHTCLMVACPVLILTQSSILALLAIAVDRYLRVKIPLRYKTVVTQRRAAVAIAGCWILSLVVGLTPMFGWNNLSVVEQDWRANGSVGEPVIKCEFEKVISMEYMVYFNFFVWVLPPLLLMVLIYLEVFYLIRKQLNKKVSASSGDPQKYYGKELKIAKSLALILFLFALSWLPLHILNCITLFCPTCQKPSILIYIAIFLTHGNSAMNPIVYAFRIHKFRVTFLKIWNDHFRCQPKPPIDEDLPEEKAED
# [6] = target: T2, Adenosine receptor A3 (Rattus norvegicus); assay: Ability to inhibit the adenylyl cyclase in CHO cells stably transfected with rat Adenosine A3 receptor at the concentration of 100 uM; assay type: cell-based
# Outline: (§3)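 Adenylyl cyclase activity measured in membranes of CHO cells stably transfected with rat brain A3 receptor, following an earlier published method. […] Untransfected CHO cell membranes served as the control.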
# [7] = target: T2, Adenosine receptor A3 (Rattus norvegicus); settings: CHO
# [8] = target: T2, Adenosine receptor A3 (Rattus norvegicus); settings: CHO; remark: listed apart in the source
# [9] = target: T2, Adenosine receptor A3 (Rattus norvegicus); assay: Ratio of the concentration (100 uM) effecting adenylyl cyclase and binding affinity against rat brain A3 receptors.
# Outline: (§4)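 This ratio is the adenylyl cyclase test concentration (20, 40 or 100 µM) divided by the A3 Ki. The Ki came from [125I]AB-MECA displacement in membranes of CHO cells expressing rat A3 receptor.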
# [10] = target: T2, Adenosine receptor A3 (Rattus norvegicus); assay: Agonist elicited inhibition of adenylyl cyclase via rat Adenosine A3 receptor in transfected CHO cells and effect on IB-MECA was determined from dose response curves at the concentration of 100(uM); assay type: functional, cell-based
# Outline: (§5)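 CHO cell membranes stably transfected with rat A3 receptor were used to test for antagonism. Adenylyl cyclase inhibition was elicited by the A3 agonist IB-MECA across a dose-response curve, and test agent at 40 or 100 µM was checked for reversal of the agonist-induced inhibition. The cyclase measurement followed a previously described method.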
# [11] = target: T2, Adenosine receptor A3 (Rattus norvegicus); assay: Ability to inhibit the adenylyl cyclase in CHO cells stably transfected with rat Adenosine A3 receptor at the concentration of 40(uM); assay type: cell-based; outline: as §3
# [12] = target: T2, Adenosine receptor A3 (Rattus norvegicus); assay: Agonist elicited inhibition of adenylyl cyclase via rat Adenosine A3 receptor in transfected CHO cells and effect on IB-MECA was determined from dose response curves at the concentration of 40(uM); assay type: functional, cell-based; outline: as §5
# Adenosine receptor A1 = target: T4, Adenosine receptor A1 (Rattus norvegicus, UniProt P25099); assay: Binding affinity against adenosine A1 receptor from rat brain.
# T4 sequence (P25099 whole entry): T3 sequence (whole entry)
# [13] = target: T2, Adenosine receptor A3 (Rattus norvegicus); assay: Ability to inhibit the adenylyl cyclase in CHO cells stably transfected with rat Adenosine A3 receptor at the dose of 40(uM); assay type: cell-based; outline: as §3
# [14] = target: T2, Adenosine receptor A3 (Rattus norvegicus); assay: Ratio of the concentration (40 uM) effecting adenylyl cyclase and binding affinity against rat brain Adenosine A3 receptor; outline: as §4
# Chain of Adenosine receptor A2a and A3 (Rattus norvegicus) (P30543 whole entry, looked up, one chain of several): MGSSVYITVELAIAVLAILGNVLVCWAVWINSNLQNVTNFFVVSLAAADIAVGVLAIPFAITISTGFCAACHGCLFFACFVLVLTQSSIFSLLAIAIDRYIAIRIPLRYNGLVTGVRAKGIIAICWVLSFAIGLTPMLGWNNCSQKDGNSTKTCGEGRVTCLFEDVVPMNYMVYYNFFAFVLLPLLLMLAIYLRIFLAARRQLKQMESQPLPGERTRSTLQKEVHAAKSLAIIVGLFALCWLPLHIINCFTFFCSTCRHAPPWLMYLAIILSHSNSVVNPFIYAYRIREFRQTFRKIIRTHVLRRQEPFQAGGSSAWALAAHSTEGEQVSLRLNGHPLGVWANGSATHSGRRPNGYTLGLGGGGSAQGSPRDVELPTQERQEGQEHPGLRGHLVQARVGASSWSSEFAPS
# Chain of Adenosine receptor A2a (Rattus norvegicus) (P30543 whole entry): as the sequence (P30543 whole entry, looked up, one chain of several) above
# Chain of Adenosine receptor A2a (P30543 whole entry): as the sequence (P30543 whole entry, looked up, one chain of several) above
smiles,measurement,setting,value
Cn1cnc2c(NC3CCCC3)ncnc21,Ki,Adenosine receptor A2a,11 µM
same,Ki,Adenosine receptor A3,1330 µM
same,Ratio,[1],0.00041
same,Ratio,[2],0.0083
CNC(=O)[C@@H]1C[C@H](N)[C@H](n2cnc3c(NCc4cccc(I)c4)nc(Cl)nc32)O1,inhibition,[3],2%
CNc1nc(NCc2cccc(I)c2)c2ncn(C)c2n1,Ratio,[1],0.67
same,Ratio,[2],3.7
CNC(=O)C1OC(n2cnc3c(NC(=O)c4cccc(I)c4)nc(Cl)nc32)C(OC(=O)c2ccccc2)C1OC(=O)c1ccccc1 (stereo not drawn),inhibition,[4],55%
same,inhibition,[3],7%
same,inhibition,[5],21%
N#CCCCn1cnc2c(NCc3cccc(I)c3)ncnc21,Ratio,[1],0.032
same,Ratio,[2],0.1
Cn1cnc2c(NCc3cccc(I)c3)nc(N)nc21,Ratio,[1],0.14
same,Ratio,[2],0.08
CNC(=O)[C@H]1O[C@@H](n2cnc3c(NCc4cccc(I)c4)ncnc32)[C@H](O)[C@@H]1O,inhibition,[6],44.4%
same,Effect,[7],inactive
same,Effect,[8],inactive
Cn1cnc2c(NCc3cccc(I)c3)ncnc21,Ratio,[1],0.12
same,Ratio,[2],0.046
CC(C)[Si]1(C(C)C)OC[C@H]2O[C@@H](n3cnc4c(NCc5cccc(I)c5)nc(Cl)nc43)[C@H](O)[C@@H]2O[Si](C(C)C)(C(C)C)O1,inhibition,[6],8.7%
same,inhibition,[3],18%
same,Ratio,[1],5.1
same,Ratio,[2],> 7
same,Ratio,[9],7.6
OCCn1cnc2c(NCc3cccc(I)c3)ncnc21,Ratio,[1],0.37
same,Ratio,[2],0.24
CSc1nc(NCc2cccc(I)c2)c2ncn(C)c2n1,inhibition,[6],19.5%
same,Effect,[10],0
same,Ratio,[1],6.3
same,Ratio,[2],5.5
same,Ratio,[9],330
CNC(=O)[C@H]1O[C@@H](n2cnc3c(NCc4cccc(I)c4)nc(Cl)nc32)[C@@H]2OC(=S)O[C@@H]21,Ratio,[1],15
same,Ratio,[2],71
same,Ratio,[9],8200
CCCCCC[C@@H]([C@@H](C)O)n1cnc2c(N)ncnc21,inhibition,[11],5.9%
same,inhibition,[4],57%
same,inhibition,[3],60%
same,Effect,[12],0
CC(O)[C@@H]1O[C@@H](n2cnc3c(N)ncnc32)[C@H](O)[C@@H]1O (stereo partly drawn),inhibition,[11],0%
same,Ki,Adenosine receptor A2a,54.7 µM
same,Ki,Adenosine receptor A3,6 µM
same,Ratio,[1],< 1
same,Ratio,[2],< 1
same,Ki,Adenosine receptor A1,150 µM
CS[C@H]1OC(n2cnc3c(N)ncnc32)[C@H](O)[C@@H]1O (stereo partly drawn),inhibition,[13],19.7%
same,Ratio,[14],28
Cn1cnc2c(NCc3cccc(I)c3)nc(Sc3ccncc3)nc21,Ratio,[1],0.0051
same,Ratio,[2],0.07
